What was measured:
Assay type in all cases: functional
OVCAR-4 [1] = experiment: Cytotoxicity against human OVCAR4 cells assessed as cell growth at 0.01 uM after 48 hrs by sulforhodamine B assay; conditions: OVCAR-4, 48 h, read-out: Activity
SF-268 = experiment: Cytotoxicity against human SF268 cells assessed as cell growth at 10 '-5 M after 48 hrs by sulforhodamine B assay; conditions: SF-268, 48 h, read-out: Activity
NCI/ADR-RES = experiment: Cytotoxicity against human NCI/ADR-RES cells assessed as cell growth at 0.1 uM after 48 hrs by sulforhodamine B assay; conditions: read-out: Activity
RPMI-8226 = experiment: Cytotoxicity against human RPMI8226 cells assessed as cell growth at 0.1 uM after 48 hrs by sulforhodamine B assay; conditions: RPMI-8226, 48 h, read-out: Activity
MDA-MB-468 = experiment: Growth inhibition of human MDA-MB-468 cells after 48 hrs by sulforhodamine B assay; conditions: MDA-MB-468, 48 h; for CC50: read-out: LC50 (the source's name)
How it was run: (§1)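 Adherent NCI-60 lines were grown in RPMI 1640 with 5% FBS and 2 mM L-glutamine, plated at 5000–40,000 cells/well and preincubated 24 h. They were then exposed to five concentrations (0.01–100 µM, from a DMSO stock) for 48 h at 37 °C, 5% CO2. Cells were fixed with cold TCA (10% final, 60 min, 4 °C) and stained with 0.4% SRB. Dye was solubilized in 10 mM Tris base and A515 read. GI50 was derived from time-zero, control and treated absorbances.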

Malme-3M [2] = experiment: Growth inhibition of human MALME-3M cells after 48 hrs by sulforhodamine B assay; conditions: for CC50: read-out: LC50 (the source's name); how it was run: as §1
SNB-75 = experiment: Cytotoxicity against human SNB75 cells assessed as cell growth at 100 uM after 48 hrs by sulforhodamine B assay; conditions: SNB-75, 48 h, read-out: Activity
SF-295 [3] = experiment: Cytotoxicity against human SF295 cells assessed as cell growth at 0.01 uM after 48 hrs by sulforhodamine B assay; conditions: SF-295, 48 h, read-out: Activity
NCI-H226 [4] = experiment: Cytotoxicity against human NCI-H226 cells assessed as cell growth at 100 uM after 48 hrs by sulforhodamine B assay; conditions: NCI-H226, 48 h, read-out: Activity
NCI-H226 [5] = experiment: Cytotoxicity against human NCI-H226 cells assessed as cell growth at 1 uM after 48 hrs by sulforhodamine B assay; conditions: NCI-H226, 48 h, read-out: Activity
SF-295 [6] = experiment: Cytotoxicity against human SF295 cells assessed as cell growth at 100 uM after 48 hrs by sulforhodamine B assay; conditions: SF-295, 48 h, read-out: Activity
UO-31 = experiment: Growth inhibition of human UO31 cells after 48 hrs by sulforhodamine B assay; conditions: UO-31, 48 h; for CC50: read-out: LC50 (the source's name); how it was run: as §1
NCI-H226 [7] = experiment: Cytotoxicity against human NCI-H226 cells assessed as cell growth at 0.1 uM after 48 hrs by sulforhodamine B assay; conditions: NCI-H226, 48 h, read-out: Activity
Malme-3M [8] = experiment: Cytotoxicity against human MALME-3M cells assessed as cell growth at 0.1 uM after 48 hrs by sulforhodamine B assay; conditions: read-out: Activity
CAKI-1 = experiment: Cytotoxicity against human Caki1 cells assessed as cell growth at 10 '-5 M after 48 hrs by sulforhodamine B assay; conditions: CAKI-1, 48 h, read-out: Activity
How it was run: (§2)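 Primary NCI-60 single-dose screen at 10 µM. Cells were grown in RPMI 1640 with 5% FBS and 2 mM L-glutamine and plated 24 h before drug addition. Compound was solubilized in DMSO, then exposed for 48 h at 37 °C under 5% CO2. Cells were TCA-fixed and stained with SRB, and absorbance was read at 515 nm. Growth was expressed relative to time-zero and untreated controls.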

SNB-19 = experiment: Cytotoxicity against human SNB19 cells assessed as cell growth at 10 '-5 M after 48 hrs by sulforhodamine B assay; conditions: SNB-19, 48 h, read-out: Activity
TK-10 = experiment: Cytotoxicity against human TK10 cells assessed as cell growth at 10 '-5 M after 48 hrs by sulforhodamine B assay; conditions: TK-10, 48 h, read-out: Activity
ACHN = experiment: Growth inhibition of human ACHN cells after 48 hrs by sulforhodamine B assay; conditions: for CC50: read-out: LC50 (the source's name)
How it was run: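 Cells were in RPMI 1640 with 5% FBS and pre-incubated 24 h. Read-out was TCA fixation, SRB staining and absorbance at 515 nm. GI50 was the concentration where [(Ti−Tz)/(C−Tz)]×100 = 50, taken from log concentration vs % growth curves. It is given as ">" the top concentration when not reached.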

NCI-H226 [9] = experiment: Cytotoxicity against human NCI-H226 cells assessed as cell growth at 10 uM after 48 hrs by sulforhodamine B assay; conditions: NCI-H226, 48 h, read-out: Activity
MDA-MB-231 = experiment: Cytotoxicity against human MDA-MB-231 cells assessed as cell growth at 1 uM after 48 hrs by sulforhodamine B assay; conditions: MDA-MB-231, 48 h, read-out: Activity
HOP-92 = experiment: Growth inhibition of human HOP92 cells after 48 hrs by sulforhodamine B assay; conditions: HOP-92, 48 h; how it was run: as §1
UACC-62 = experiment: Cytotoxicity against human UACC62 cells assessed as cell growth at 10 '-5 M after 48 hrs by sulforhodamine B assay; conditions: UACC-62, 48 h, read-out: Activity
NCI-H522 = experiment: Cytotoxicity against human NCI-H522 cells assessed as cell growth at 100 uM after 48 hrs by sulforhodamine B assay; conditions: NCI-H522, 48 h, read-out: Activity
IGROV-1 = experiment: Cytotoxicity against human IGROV1 cells assessed as cell growth at 10 uM after 48 hrs by sulforhodamine B assay; conditions: IGROV-1, 48 h, read-out: Activity
A549 = experiment: Cytotoxicity against human A549 cells assessed as cell growth at 10 '-5 M after 48 hrs by sulforhodamine B assay; conditions: A549, 48 h, read-out: Activity; how it was run: as §2
OVCAR-4 [10] = experiment: Cytotoxicity against human OVCAR4 cells assessed as cell growth at 100 uM after 48 hrs by sulforhodamine B assay; conditions: OVCAR-4, 48 h, read-out: Activity
U-251 = experiment: Cytotoxicity against human U251 cells assessed as cell growth at 10 '-5 M after 48 hrs by sulforhodamine B assay; conditions: U-251, 48 h, read-out: Activity

SMILES | growth at 0.01 µM (OVCAR-4 [1]) [%] | growth at 10 µM (SF-268) [%] | growth at 0.1 µM (NCI/ADR-RES) [%] | growth at 0.1 µM (RPMI-8226) [%] | GI50 (MDA-MB-468) [nM] | TGI (MDA-MB-468) [nM] | CC50 (MDA-MB-468) [nM] | TGI (Malme-3M [2]) [nM] | CC50 (Malme-3M [2]) [nM] | growth at 100 µM (SNB-75) [%] | growth at 0.01 µM (SF-295 [3]) [%] | growth at 100 µM (SF-295 [6]) [%] | TGI (UO-31) [nM] | CC50 (UO-31) [nM] | growth at 0.1 µM (Malme-3M [8]) [%] | growth at 10 µM (CAKI-1) [%] | growth at 10 µM (SNB-19) [%] | growth at 10 µM (TK-10) [%] | GI50 (ACHN) [nM] | TGI (ACHN) [nM] | also measured
Clc1cccc(Cl)c1Nc1nc2cccc(Cl)c2s1 | 94 | -33.9 | 87 | 97 | 343 | 1740 | 5790 | 2400 | 5600 | 4 | 93 | -51 | 1670 | 4440 | 90 | -10.6 | 13.8 | -35.7 | 1150 | 2380 | GI50 (Malme-3M [2]): 1030 nM; growth at 100 µM (NCI-H226 [4]): -72%; growth at 1 µM (NCI-H226 [5]): -9%; GI50 (UO-31): 161 nM; growth at 0.1 µM (NCI-H226 [7]): 45%; CC50 (ACHN): 4920 nM; growth at 10 µM (NCI-H226 [9]): -83%; growth at 1 µM (MDA-MB-231): 17%; GI50 (HOP-92): 71.8 nM; TGI (HOP-92): 690 nM; CC50 (HOP-92; read-out: LC50 (the source's name)): 3610 nM; growth at 10 µM (UACC-62): -62.9%; growth at 100 µM (NCI-H522): -49%; growth at 10 µM (IGROV-1): -55%; growth at 10 µM (A549): 0.55%; growth at 100 µM (OVCAR-4 [10]): -87%
Cc1ccc2nc(Nc3c(C)cccc3C)sc2c1 | 97 | 61 | 93 | 100 | 330 | > 100000 | > 100000 | > 100000 | > 100000 | 32 | 91 | 14 | > 100000 | > 100000 | 103 | 22.1 | 59.5 | 61.3 | 76600 | > 100000 | growth at 10 µM (U-251): 34%; CC50 (ACHN): > 100000 nM; growth at 1 µM (MDA-MB-231): 37%; growth at 10 µM (UACC-62): 35.7%; growth at 100 µM (NCI-H522): 34%; growth at 10 µM (IGROV-1): 42%; growth at 10 µM (A549): 32.6%; growth at 100 µM (OVCAR-4 [10]): 77%

Reference: ChEMBL document CHEMBL2040734, “Benzothiazoles: search for anticancer agents” (2012)
